According to ChEMBL document CHEMBL1687867, “Thiazolidione derivatives as novel antibiofilm agents: design, synthesis, biological evaluation, and structure-activity relationships” (2011):
In brackets after ≈: the same amount, converted by molar mass.

Assays:
[1] = system: Staphylococcus epidermidis; experiment: Antibacterial activity against Staphylococcus epidermidis ATCC 35984 by broth microdilution method; type: functional; conditions: RP62A
In short: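 MIC determined by CLSI broth microdilution […].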

[2] = system: Staphylococcus epidermidis; experiment: Antibacterial activity against Staphylococcus epidermidis ATCC 35984 assessed as inhibition of biofilm production after 6 hrs; type: functional, RP62A; conditions: in the assay text read “after 18 hrs” for “after 6 hrs”
In short: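 Young S. epidermidis biofilm grown 6 h at 37 °C in TSB with glucose in microtiter wells, washed four times with PBS, then exposed to fresh TSB carrying serially diluted compounds for 18 h at 37 °C. After PBS washes, methanol fixation 15 min, air drying and crystal violet staining. Washed dried biofilm served as blank (subtracted), TSB-only biofilm as positive control; triplicate wells, three repeats.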

[3] = system: Staphylococcus epidermidis; experiment: Antibacterial activity against Staphylococcus epidermidis ATCC 35984 assessed as inhibition of biofilm production after 18 hrs

| Structure (SMILES) | MIC [1] [µM] | Biofilm inhibitory concentration [2] [µM] | INH [3] [µM] |
| --- | --- | --- | --- |
| CCOC(=O)C1=C(c2ccccc2)N=c2s/c(=C\c3ccc(-c4cccc(C(=O)OC)c4)o3)c(=O)n2C1c1ccc(OC)cc1 (stereo not given) | > 200 | >200 | – |
| CCOC(=O)C1=C(c2ccccc2)N=c2s/c(=C\c3cccc([N+](=O)[O-])c3)c(=O)n2C1c1ccc(OC)cc1 (stereo not given) | > 200 | >200 | – |
| COc1ccc(C/N=C2/S/C(=C\c3ccc(-c4cccc(C(=O)O)c4)o3)C(=O)N2Cc2ccc(OC)cc2)cc1 | 50 (≈ 27.7 µg/mL) | – | – |
| CCOC(=O)C1=C(c2ccccc2)N=c2s/c(=C\c3ccc(N(C)C)cc3)c(=O)n2C1c1ccc(OC)cc1 (stereo not given) | > 200 | >200 | – |
| CCOC(=O)C1=C(c2ccccc2)N=c2s/c(=C\c3ccc(-c4cccc(C(=O)O)c4)o3)c(=O)n2C1c1ccccc1 (stereo not given) | > 200 | >200 | – |
| CCOC(=O)C1=C(c2ccccc2)N=c2s/c(=C\c3ccc(OCC(=O)O)cc3)c(=O)n2C1c1ccc2c(c1)OCO2 (stereo not given) | 25 (≈ 14.6 µg/mL) | 50 | – |
| CCOC(=O)C1=C(c2ccccc2)N=c2s/c(=C\c3cccc(O)c3)c(=O)n2C1c1ccc(OC)cc1 (stereo not given) | > 200 | >200 | – |
| CCOC(=O)C1=C(c2ccccc2)N=c2s/c(=C\c3ccc(O)cc3)c(=O)n2C1c1ccc(OC)cc1 (stereo not given) | > 200 | >200 | – |
| Cc1ccccc1/N=C1/S/C(=C\c2ccc(-c3cccc(C(=O)O)c3)o2)C(=O)N1c1ccccc1C | 12.5 (≈ 6.18 µg/mL) | 25 | – |
| CCOC(=O)C1=C(c2ccccc2)N=c2s/c(=C\c3ccc(-c4cccc(C(=O)OC)c4)o3)c(=O)n2C1c1ccccc1 (stereo not given) | > 200 | >200 | – |
| CCOC(=O)C1=C(c2ccccc2)N=c2s/c(=C\c3ccc(OCC(=O)O)cc3)c(=O)n2C1c1ccc(OC)cc1 (stereo not given) | 25 (≈ 14.3 µg/mL) | 50 | – |
| CCOC(=O)C1=C(c2ccccc2)N=c2s/c(=C\c3ccc(O)c(OC)c3)c(=O)n2C1c1ccc(OC)cc1 (stereo not given) | > 200 | >200 | – |

Further lines, with some results ahead:

| MIC [1] [µM] | Structure (SMILES) | Biofilm inhibitory concentration [2] [µM] | INH [3] [µM] |
| --- | --- | --- | --- |
| 6.25 (≈ 3.88 µg/mL) | CCOC(=O)C1=C(c2ccccc2)N=c2s/c(=C\c3ccc(-c4cccc(C(=O)O)c4)o3)c(=O)n2C1c1ccc2c(c1)OCO2 (stereo not given) | 25 | – |
| 6.25 (≈ 3.09 µg/mL) | Cc1ccc(/N=C2/S/C(=C\c3ccc(-c4cccc(C(=O)O)c4)o3)C(=O)N2c2ccc(C)cc2)cc1 | 12.5 | – |
| 12.5 (≈ 6.48 µg/mL) | COc1ccc(C/N=C2/S/C(=C\c3ccc(OCC(=O)O)cc3)C(=O)N2Cc2ccc(OC)cc2)cc1 | 25 | – |
| 6.25 (≈ 3.29 µg/mL) | COc1ccc(/N=C2/S/C(=C\c3ccc(-c4cccc(C(=O)O)c4)o3)C(=O)N2c2ccc(OC)cc2)cc1 | – | 6.25 |
| 6.25 (≈ 3.79 µg/mL) | CCOC(=O)C1=C(c2ccccc2)N=c2s/c(=C\c3ccc(-c4cccc(C(=O)O)c4)o3)c(=O)n2C1c1ccc(OC)cc1 (stereo not given) | 25 | – |
| 3.12 (≈ 1.55 µg/mL) | Cc1ccccc1/N=C1/S/C(=C\c2ccc(-c3ccc(C(=O)O)cc3)o2)C(=O)N1c1ccccc1C | – | 6.25 |
